# In ChEMBL document CHEMBL4680176, “Identification of DOT1L inhibitors by structure-based virtual screening adapted from a nucleoside-focused library” (Eur J Med Chem, 2020):
# pIC50: −log10 of the molar value. Activity calls are given as the source filed them. No cut-off for these calls is given here.
# Legend:
# [1] = molecular target: T1, Histone-lysine N-methyltransferase, H3 lysine-79 specific (Homo sapiens, UniProt Q8TEK3); experiment: Inhibition of recombinant human N-terminal GST-tagged DOT1L (1 to 420 residues) expressed in Escherichia coli BL21 (DE3) using nucleosome as substrate incubated for 1 hr in presence of [3H]-SAM by liquid scintillation counting method
# Summary of the method: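 GST-tagged DOT1L catalytic domain (1-420), expressed in E. coli BL21(DE3) and Ni-affinity purified, used at 125 nM. Compound added before SAM start; 1 hr at room temperature. Product captured on P81 filters, NaHCO3-washed, and counted by scintillation.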
# Target sequence in this assay (Q8TEK3 whole entry, the tested form may be a part): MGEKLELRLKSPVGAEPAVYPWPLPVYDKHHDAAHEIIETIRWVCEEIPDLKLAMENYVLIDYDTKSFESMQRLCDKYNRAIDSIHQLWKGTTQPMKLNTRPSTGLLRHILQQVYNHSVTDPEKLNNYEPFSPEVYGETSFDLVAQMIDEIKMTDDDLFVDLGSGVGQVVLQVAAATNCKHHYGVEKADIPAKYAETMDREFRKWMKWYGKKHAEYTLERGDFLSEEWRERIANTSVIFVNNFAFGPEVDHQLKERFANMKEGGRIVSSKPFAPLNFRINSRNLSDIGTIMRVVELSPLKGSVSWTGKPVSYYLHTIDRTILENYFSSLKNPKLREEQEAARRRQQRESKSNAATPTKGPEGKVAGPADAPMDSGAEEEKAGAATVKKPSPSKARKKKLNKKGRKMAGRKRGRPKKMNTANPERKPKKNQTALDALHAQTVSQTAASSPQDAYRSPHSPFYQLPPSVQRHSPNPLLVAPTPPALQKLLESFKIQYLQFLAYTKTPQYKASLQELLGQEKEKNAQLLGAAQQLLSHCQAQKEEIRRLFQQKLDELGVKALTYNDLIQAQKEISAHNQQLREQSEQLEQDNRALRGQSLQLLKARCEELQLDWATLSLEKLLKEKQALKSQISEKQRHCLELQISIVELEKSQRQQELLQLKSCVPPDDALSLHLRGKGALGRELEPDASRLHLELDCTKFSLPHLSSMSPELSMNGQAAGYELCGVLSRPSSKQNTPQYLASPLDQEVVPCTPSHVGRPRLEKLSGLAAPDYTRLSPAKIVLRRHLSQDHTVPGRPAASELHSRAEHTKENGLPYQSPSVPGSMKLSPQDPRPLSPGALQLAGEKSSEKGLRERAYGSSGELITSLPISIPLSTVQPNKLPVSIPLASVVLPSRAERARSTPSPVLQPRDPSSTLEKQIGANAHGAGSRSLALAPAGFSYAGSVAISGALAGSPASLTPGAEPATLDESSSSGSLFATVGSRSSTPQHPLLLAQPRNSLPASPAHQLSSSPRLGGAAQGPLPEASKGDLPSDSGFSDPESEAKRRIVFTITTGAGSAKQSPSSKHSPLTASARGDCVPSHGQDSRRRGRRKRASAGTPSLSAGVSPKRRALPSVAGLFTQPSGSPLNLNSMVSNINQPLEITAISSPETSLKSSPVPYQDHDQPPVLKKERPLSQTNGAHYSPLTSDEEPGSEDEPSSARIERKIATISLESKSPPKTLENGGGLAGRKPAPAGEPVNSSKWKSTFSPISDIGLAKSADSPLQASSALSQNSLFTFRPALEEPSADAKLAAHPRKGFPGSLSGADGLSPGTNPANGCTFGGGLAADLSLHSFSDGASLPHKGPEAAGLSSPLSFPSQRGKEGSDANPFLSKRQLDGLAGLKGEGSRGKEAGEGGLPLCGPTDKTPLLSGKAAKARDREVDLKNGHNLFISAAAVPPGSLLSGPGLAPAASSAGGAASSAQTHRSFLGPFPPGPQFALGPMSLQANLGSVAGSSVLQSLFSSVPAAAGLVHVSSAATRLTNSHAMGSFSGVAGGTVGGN
# [2] = molecular target: T1, Histone-lysine N-methyltransferase, H3 lysine-79 specific; experiment: Binding affinity to recombinant human N-terminal GST-tagged DOT1L (1 to 420 residues) expressed in Escherichia coli BL21 (DE3) assessed as increase in melting temperature at 100 uM incubated for 1 min by 1,8-ANS probe based thermal shift assay
# Target sequence in this assay (Q8TEK3 whole entry, looked up, the tested form may be a part): as the sequence (Q8TEK3 whole entry, the tested form may be a part) above
# [3] = molecular target: T2, Histone H3 methyltransferase DOT1 variant d (Mus musculus) (UniProt Q679P4); experiment: Inhibition of DOT1L in mouse bone marrow cell transformed with MLL-AF9 cells assessed as reduction in H3K36 methylation at 100 uM measured upto 9 days by Western blot analysis; format: cell-based; conditions: time day <=9
# T2 sequence (whole entry): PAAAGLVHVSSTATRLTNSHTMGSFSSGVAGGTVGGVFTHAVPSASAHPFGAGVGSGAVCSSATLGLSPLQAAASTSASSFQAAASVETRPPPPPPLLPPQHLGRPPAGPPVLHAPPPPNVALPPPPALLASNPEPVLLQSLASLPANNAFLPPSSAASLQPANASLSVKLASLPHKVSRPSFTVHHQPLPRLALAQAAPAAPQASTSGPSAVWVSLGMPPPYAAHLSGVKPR
# [4] = molecular target: T2, Histone H3 methyltransferase DOT1 variant d (Mus musculus); experiment: Inhibition of DOT1L in mouse bone marrow cell transformed with MLL-AF9 cells assessed as reduction in H3K27 methylation at 100 uM measured upto 9 days by Western blot analysis; format: cell-based; conditions: time day <=9
# [5] = molecular target: T2, Histone H3 methyltransferase DOT1 variant d (Mus musculus); experiment: Inhibition of DOT1L in mouse bone marrow cell transformed with MLL-AF9 cells assessed as reduction in H3K79 methylation at 100 uM measured upto 9 days by Western blot analysis; format: cell-based; conditions: time day <=9, TDE = time-dependent effect
# [6] = molecular target: T1, Histone-lysine N-methyltransferase, H3 lysine-79 specific; experiment: Inhibition of recombinant human N-terminal GST-tagged DOT1L (1 to 420 residues) expressed in Escherichia coli BL21 (DE3) using histone as substrate incubated for 1 hr by MTase-glo based luminescence assay
# Target sequence in this assay (Q8TEK3 whole entry, the tested form may be a part): as the sequence (Q8TEK3 whole entry, the tested form may be a part) above
# [7] = molecular target: T1, Histone-lysine N-methyltransferase, H3 lysine-79 specific; experiment: Binding affinity to recombinant human N-terminal GST-tagged DOT1L (1 to 420 residues) expressed in Escherichia coli BL21 (DE3) assessed as increase in melting temperature at 100 uM incubated for 1 min by 1,8-ANS probe based thermal shift assay
# Target sequence in this assay (Q8TEK3 whole entry, looked up, the tested form may be a part): as the sequence (Q8TEK3 whole entry, the tested form may be a part) above
# [8] = molecular target: DNA (cytosine-5)-methyltransferase 1 (Homo sapiens, UniProt P26358); experiment: Inhibition of recombinant human DNMT1 using poly(dl-dC) as substrate by hotspot assay
# [9] = molecular target: T3, Histone-lysine N-methyltransferase SETD7 (Homo sapiens, UniProt Q8WTS6); experiment: Inhibition of recombinant human SET7/9 using core histone as substrate by hotspot assay
# T3 sequence (Q8WTS6 whole entry): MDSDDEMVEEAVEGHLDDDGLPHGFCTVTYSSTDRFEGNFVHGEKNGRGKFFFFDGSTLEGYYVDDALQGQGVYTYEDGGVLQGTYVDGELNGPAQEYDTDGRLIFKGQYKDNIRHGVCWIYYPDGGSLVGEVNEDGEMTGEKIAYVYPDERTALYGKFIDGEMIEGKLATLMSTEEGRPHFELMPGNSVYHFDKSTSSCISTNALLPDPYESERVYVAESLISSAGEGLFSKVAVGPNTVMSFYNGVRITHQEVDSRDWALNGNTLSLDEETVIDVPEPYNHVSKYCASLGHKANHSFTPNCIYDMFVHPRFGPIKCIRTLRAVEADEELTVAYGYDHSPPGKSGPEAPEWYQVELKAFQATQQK
# [10] = molecular target: Protein arginine N-methyltransferase 5 (Homo sapiens, UniProt O14744); experiment: Inhibition of recombinant human PRMT5 using histone H2A as substrate by hotspot assay
# [11] = molecular target: Protein arginine N-methyltransferase 3 (Homo sapiens, UniProt O60678); experiment: Inhibition of recombinant human PRMT3 using histone H4 as substrate by hotspot assay; conditions: for pIC50: read-out: IC50
# [12] = molecular target: Histone-lysine N-methyltransferase EZH2 (Homo sapiens, UniProt Q15910); experiment: Inhibition of recombinant human EZH2 using core histone as substrate by hotspot assay
# [13] = molecular target: T4, Histone-lysine N-methyltransferase EHMT2 (Homo sapiens, UniProt Q96KQ7); experiment: Inhibition of recombinant human G9a using histone H3 (1 to 21) as substrate by hotspot assay; conditions: for pIC50: read-out: IC50
# T4 sequence (Q96KQ7 whole entry): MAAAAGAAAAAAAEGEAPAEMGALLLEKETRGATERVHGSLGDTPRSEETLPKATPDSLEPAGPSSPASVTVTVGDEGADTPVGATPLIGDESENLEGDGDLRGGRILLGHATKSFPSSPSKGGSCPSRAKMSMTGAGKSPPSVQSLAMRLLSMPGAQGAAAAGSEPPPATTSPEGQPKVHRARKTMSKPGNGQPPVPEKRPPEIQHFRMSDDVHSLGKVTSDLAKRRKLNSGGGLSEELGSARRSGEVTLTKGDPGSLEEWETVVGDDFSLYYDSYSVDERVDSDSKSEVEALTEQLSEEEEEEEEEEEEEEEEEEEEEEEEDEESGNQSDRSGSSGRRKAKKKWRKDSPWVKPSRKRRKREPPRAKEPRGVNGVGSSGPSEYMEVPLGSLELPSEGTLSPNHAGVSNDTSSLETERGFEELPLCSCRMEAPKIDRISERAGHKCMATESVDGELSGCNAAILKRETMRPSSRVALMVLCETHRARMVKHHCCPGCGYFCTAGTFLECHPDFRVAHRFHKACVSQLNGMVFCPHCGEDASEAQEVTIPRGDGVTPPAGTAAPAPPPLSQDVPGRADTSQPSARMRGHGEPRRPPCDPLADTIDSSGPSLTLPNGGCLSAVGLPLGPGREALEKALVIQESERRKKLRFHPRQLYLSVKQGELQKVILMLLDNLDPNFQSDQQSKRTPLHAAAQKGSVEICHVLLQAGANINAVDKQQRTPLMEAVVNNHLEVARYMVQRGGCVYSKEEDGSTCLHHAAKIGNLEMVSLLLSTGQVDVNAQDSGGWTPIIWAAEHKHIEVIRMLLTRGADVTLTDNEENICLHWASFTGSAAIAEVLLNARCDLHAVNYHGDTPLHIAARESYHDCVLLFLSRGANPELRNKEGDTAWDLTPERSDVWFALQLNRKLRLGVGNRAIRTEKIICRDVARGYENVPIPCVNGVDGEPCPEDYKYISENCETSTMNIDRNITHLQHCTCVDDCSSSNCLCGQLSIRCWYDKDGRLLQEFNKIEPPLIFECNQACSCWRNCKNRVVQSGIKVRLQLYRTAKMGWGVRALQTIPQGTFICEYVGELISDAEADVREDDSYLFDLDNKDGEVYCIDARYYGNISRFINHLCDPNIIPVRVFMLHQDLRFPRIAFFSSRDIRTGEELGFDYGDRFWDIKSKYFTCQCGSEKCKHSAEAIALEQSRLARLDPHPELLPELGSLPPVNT
# [14] = molecular target: Protein arginine N-methyltransferase 8 (Homo sapiens, UniProt Q9NR22); experiment: Inhibition of recombinant human PRMT8 using histone H4 as substrate by hotspot assay
# [15] = molecular target: T5, Protein arginine N-methyltransferase 7 (Homo sapiens, UniProt Q9NVM4); experiment: Inhibition of recombinant human PRMT7 using GST-GAR as substrate by hotspot assay; conditions: for pIC50: read-out: IC50
# T5 sequence (Q9NVM4 whole entry): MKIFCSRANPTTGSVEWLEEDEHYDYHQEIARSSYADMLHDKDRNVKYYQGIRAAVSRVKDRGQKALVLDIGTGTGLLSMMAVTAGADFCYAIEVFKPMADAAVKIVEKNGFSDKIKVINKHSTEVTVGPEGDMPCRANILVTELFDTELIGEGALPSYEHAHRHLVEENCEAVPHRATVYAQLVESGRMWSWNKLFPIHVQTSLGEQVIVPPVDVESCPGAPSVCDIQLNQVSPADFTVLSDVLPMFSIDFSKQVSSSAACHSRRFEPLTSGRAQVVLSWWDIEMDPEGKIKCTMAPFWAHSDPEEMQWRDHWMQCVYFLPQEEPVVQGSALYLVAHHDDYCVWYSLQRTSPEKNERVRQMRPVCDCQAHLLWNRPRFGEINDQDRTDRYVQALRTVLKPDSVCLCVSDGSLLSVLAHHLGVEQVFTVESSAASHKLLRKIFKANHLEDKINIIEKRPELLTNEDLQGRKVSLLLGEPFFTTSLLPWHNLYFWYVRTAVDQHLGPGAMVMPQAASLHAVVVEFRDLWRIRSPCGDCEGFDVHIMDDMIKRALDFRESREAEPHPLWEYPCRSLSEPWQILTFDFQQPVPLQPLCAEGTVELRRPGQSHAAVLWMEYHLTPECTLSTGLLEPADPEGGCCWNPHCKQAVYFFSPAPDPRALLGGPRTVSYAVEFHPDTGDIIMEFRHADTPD
# Sequence of Protein arginine N-methyltransferase 8 (Q9NR22 whole entry): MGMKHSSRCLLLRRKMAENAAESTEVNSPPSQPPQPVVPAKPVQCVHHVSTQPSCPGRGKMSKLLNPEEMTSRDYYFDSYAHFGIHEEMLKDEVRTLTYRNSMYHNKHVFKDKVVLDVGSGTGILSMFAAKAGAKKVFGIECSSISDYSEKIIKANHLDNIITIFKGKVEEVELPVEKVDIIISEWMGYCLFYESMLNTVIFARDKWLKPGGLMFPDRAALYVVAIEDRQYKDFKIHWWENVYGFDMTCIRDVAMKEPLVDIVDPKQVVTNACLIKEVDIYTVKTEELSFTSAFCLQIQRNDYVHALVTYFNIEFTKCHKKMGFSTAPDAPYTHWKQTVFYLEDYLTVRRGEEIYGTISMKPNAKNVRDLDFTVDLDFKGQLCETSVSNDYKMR
# Sequence of Protein arginine N-methyltransferase 5 (O14744 whole entry): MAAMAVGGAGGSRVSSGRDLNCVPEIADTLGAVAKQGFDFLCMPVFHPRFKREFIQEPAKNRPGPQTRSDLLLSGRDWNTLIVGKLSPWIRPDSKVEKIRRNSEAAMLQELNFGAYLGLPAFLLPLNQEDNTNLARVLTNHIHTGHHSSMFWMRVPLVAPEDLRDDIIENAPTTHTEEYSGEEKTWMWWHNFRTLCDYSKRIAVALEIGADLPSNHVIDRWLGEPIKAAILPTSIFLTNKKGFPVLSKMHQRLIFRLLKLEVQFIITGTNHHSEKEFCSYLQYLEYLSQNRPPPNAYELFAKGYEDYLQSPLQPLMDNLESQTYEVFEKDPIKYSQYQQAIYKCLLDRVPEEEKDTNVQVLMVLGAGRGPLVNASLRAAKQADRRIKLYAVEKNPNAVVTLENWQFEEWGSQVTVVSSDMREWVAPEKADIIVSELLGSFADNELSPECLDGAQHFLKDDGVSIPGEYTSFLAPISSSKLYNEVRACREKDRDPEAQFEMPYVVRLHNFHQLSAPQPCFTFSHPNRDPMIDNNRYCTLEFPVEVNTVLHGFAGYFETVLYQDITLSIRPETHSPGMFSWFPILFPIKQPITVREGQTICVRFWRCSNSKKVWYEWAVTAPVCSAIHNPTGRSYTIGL
# Sequence of Protein arginine N-methyltransferase 3 (O60678 whole entry): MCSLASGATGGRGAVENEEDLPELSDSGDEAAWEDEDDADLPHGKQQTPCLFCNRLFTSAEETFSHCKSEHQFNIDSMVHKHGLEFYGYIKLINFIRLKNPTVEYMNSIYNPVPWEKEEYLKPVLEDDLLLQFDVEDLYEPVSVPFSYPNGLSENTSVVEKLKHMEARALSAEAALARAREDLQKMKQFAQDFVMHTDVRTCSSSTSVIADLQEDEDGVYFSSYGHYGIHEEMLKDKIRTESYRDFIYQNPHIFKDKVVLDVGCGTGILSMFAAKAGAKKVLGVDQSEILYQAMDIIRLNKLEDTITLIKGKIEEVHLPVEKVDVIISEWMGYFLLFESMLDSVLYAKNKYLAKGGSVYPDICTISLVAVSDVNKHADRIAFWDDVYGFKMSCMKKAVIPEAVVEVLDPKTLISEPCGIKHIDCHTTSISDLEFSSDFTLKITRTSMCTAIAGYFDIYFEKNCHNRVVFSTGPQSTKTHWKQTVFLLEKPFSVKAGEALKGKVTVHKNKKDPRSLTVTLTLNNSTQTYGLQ
# Sequence of Histone-lysine N-methyltransferase EZH2 (Q15910 whole entry): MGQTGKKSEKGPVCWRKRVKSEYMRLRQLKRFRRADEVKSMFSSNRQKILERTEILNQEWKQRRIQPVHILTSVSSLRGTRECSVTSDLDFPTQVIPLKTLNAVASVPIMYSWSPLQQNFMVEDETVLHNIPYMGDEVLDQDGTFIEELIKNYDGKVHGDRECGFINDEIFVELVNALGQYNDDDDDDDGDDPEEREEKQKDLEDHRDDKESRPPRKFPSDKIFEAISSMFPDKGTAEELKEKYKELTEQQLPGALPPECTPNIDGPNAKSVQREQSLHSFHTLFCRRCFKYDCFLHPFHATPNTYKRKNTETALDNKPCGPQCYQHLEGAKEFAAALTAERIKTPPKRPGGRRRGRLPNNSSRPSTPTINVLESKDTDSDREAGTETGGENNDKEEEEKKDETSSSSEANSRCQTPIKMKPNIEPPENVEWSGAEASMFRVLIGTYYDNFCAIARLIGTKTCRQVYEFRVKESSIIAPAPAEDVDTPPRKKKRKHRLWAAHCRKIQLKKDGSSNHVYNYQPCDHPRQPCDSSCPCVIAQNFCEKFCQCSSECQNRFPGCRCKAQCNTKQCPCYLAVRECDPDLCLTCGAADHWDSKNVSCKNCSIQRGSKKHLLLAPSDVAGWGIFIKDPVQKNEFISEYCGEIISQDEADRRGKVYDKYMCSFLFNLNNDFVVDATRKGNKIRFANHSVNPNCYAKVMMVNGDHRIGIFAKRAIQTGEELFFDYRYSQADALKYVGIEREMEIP
structure (smiles),measurement,setting,value
Nc1ncnc2c1ncn2[C@@H]1O[C@H](CNCc2ccc(OCC(=O)Nc3ccccn3)cc2)[C@@H](O)[C@H]1O,pIC50,[1],4.26
same,Activity,[2],Active
same,inhibition,[3],inactive
same,inhibition,[4],inactive
same,inhibition,[5],Tde
O=C(Cn1cnc(C(=O)NC2CCCCC2)n1)NCc1ccc2[nH]ncc2c1,pIC50,[6],< 4.00
Nc1ncnc2c1ncn2[C@@H]1O[C@H](CNCc2ccc(-c3cc(C(F)(F)F)ccc3Cl)o2)[C@@H](O)[C@H]1O,pIC50,[1],4.49
same,Activity,[2],Active
Cc1ccc(NC(=O)c2ncn(CC(=O)NCCn3cnc4[nH]ccc4c3=O)n2)cc1C,pIC50,[6],3.86
CC(C)(C)c1ccc(NC(=O)c2ncn(CC(=O)NCc3ccc4c(c3)OCO4)n2)cc1,pIC50,[6],4.63
Cc1ccc(NC(=O)c2ncn(CC(=O)NCc3ccc4c(c3)OCO4)n2)cc1C,pIC50,[1],4.08
same,pIC50,[6],4.39
same,Activity,[7],Active
Cc1ccc(NC(=O)c2ncn(CC(=O)NCCn3ccc4c(N)ncnc43)n2)cc1C,pIC50,[6],4.96
same,pIC50,[8]; read-out: IC50,< 3.60
same,IC50,[9],Not Active
same,IC50,[10],Not Active
same,IC50,[11],Not Active
same,IC50,[12],Not Active
same,IC50,[13],Not Active
Nc1ncnc2c1ncn2[C@@H]1O[C@H](C(=O)N2CCC[C@H]2C(=O)OCc2ccccc2)[C@@H](O)[C@H]1O,pIC50,[1],4.07
same,Activity,[2],Active
CC(C)(C)c1ccc(NC(=O)c2ncn(CC(=O)NCc3ccc4[nH]ncc4c3)n2)cc1,pIC50,[6],4.65
same,IC50,[8],Not Active
same,IC50,[9],Not Active
same,IC50,[10],Not Active
same,IC50,[11],Not Active
same,pIC50,[12]; read-out: IC50,< 3.60
same,pIC50,[13],< 3.60
Nc1ncnc2c1ccn2CCNC(=O)Cn1cnc(C(=O)NC2CCCCC2)n1,pIC50,[6],< 4.00
CC(C)(C)c1ccc(NC(=O)c2ncn(CC(=O)NCc3ccc4c(N)nccc4c3)n2)cc1,pIC50,[6],4.71
same,IC50,[8],Not Active
same,pIC50,[14],4.27
same,pIC50,[9]; read-out: IC50,4.10
same,pIC50,[15],4.21
same,pIC50,[10]; read-out: IC50,3.95
same,pIC50,[11],4.60
same,IC50,[12],Not Active
same,pIC50,[13],4.21
O=C(Nc1ccn(CCCN2CCC(c3ccccc3)CC2)c(=O)n1)OCc1ccccc1,pIC50,[1],3.15
same,Activity,[7],Active
Nc1ncnc2c1ncn2[C@@H]1O[C@H](CNCc2ccc(OCc3ccccc3)cc2)[C@@H](O)[C@H]1O,pIC50,[1],3.92
same,Activity,[2],Active
O=C(Nc1ccn(CCCNCc2ccc3c(c2)OCO3)c(=O)n1)OCc1ccccc1,pIC50,[1],3.17
same,Activity,[7],Active
Nc1ncnc2c1ncn2[C@@H]1O[C@H](CNC(=O)[C@@H](N)Cc2ccc(C(=O)c3ccccc3)cc2)[C@@H](O)[C@H]1O,pIC50,[1],4.24
same,Activity,[2],Active
Nc1ncnc2c1ncn2[C@@H]1O[C@H](CNCc2ccc(OCC(=O)Nc3nccs3)cc2)[C@@H](O)[C@H]1O,pIC50,[1],4.04
same,Activity,[2],Active
Nc1nccc2cc(CNC(=O)Cn3cnc(C(=O)NC4CCCCC4)n3)ccc12,pIC50,[6],< 4.00
same,pIC50,[14],4.02
same,IC50,[15],Not Active
same,IC50,[10],Not Active
same,IC50,[11],Not Active
Nc1ncnc2c1ncn2[C@@H]1O[C@H](CNC(=O)[C@@H](N)Cc2ccc(C(F)(F)F)cc2)[C@@H](O)[C@H]1O,pIC50,[1],3.77
same,Activity,[2],Active
Cc1ccc2nc(NC(=O)c3ncn(CC(=O)NCc4ccc5c(c4)OCO5)n3)[nH]c2c1,pIC50,[6],4.25
Cc1ccc(NC(=O)c2ncn(CC(=O)NCc3ccc4[nH]ncc4c3)n2)cc1C,pIC50,[6],4.43
Nc1ncnc2c1ncn2[C@@H]1O[C@H](CSCC[C@H](N)C(=O)O)[C@@H](O)[C@H]1O [S-ADENOSYLHOMOCYSTEINE],pIC50,[11],6.12
O=C(Cn1cnc(C(=O)NC2CCCCC2)n1)NCc1ccc2c(c1)OCO2,pIC50,[6],< 4.00
Cc1ccc(NC(=O)c2ncn(CC(=O)NCc3ccc4c(N)nccc4c3)n2)cc1C,pIC50,[6],4.16
same,pIC50,[14],3.67
same,pIC50,[15],4.16
same,IC50,[10],Not Active
same,IC50,[11],Not Active
Cc1ccc(NC(=O)c2ncn(CC(=O)NCc3nc4ccccc4[nH]3)n2)cc1C,pIC50,[1],3.89
same,Activity,[7],Active
